The results in this text go back to ChEMBL document CHEMBL3044620, “Cinnamic acid inhibits growth but stimulates production of pathogenesis factors by in vitro cultures of Fusarium oxysporum f.sp. niveum” (2008).

Assay [1] has as its system Fusarium oxysporum f. sp. niveum. The experiment in a line: Stimulation of cellulase activity in Fusarium oxysporum f. sp. niveum at 1600 mg/L measured 7 days post compound treatment by DNS method. It counts as functional.
Assay [2] has the same test system. The experiment in a line: Stimulation of proteinase activity in Fusarium oxysporum f. sp. niveum at 1600 mg/L measured 7 days post compound treatment. It is filed as functional.
Another assay has as its system Neurospora crassa. The experiment in a line: Growth inhibition of Neurospora crassa assessed as inhibition of mycelial growth at 200 mg/L. To be noted: read-out: GI. It is filed as functional.
The test system of assay [3] is Fusarium oxysporum f. sp. niveum. The assay is described as follows: Growth inhibition of Fusarium oxysporum f. sp. niveum assessed as inhibition of mycelium dry weight at 1600 mg/L measured 7 days post compound treatment. It is filed as functional. As to conditions: 168 h. In short, it runs like this:
(§1)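 Strain NJAUS-1 was grown in 30 mL potato dextrose broth (pH 4.5, HCl), inoculated with a 5 mm plug from a 7-day PDA culture. Flasks were shaken at 170 rpm, 28 °C, for 7 days. Mycelium was filtered and dried at 80 °C for 12 h to constant dry weight. Cinnamic acid was tested at 200–1600 mg L-1; controls received sterile water. Three replicates, mean ± SE.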

Assay [4] has the same test system. The experiment in a line: Stimulation of amylase activity in Fusarium oxysporum f. sp. niveum at 1600 mg/L measured 7 days post compound treatment by DNS method (reference value: 3.7 +/- 0.5 umol/min/ml). It counts as functional.
For assay [5] the test system is unchanged. The assay is described as follows: Stimulation of amylase activity in Fusarium oxysporum f. sp. niveum at 400 mg/L measured 7 days post compound treatment by DNS method (reference value: 3.7 +/- 0.5 umol/min/ml). It counts as functional.
Assay [6] has the same test system. The experiment in a line: Stimulation of cellulase activity in Fusarium oxysporum f. sp. niveum at 1600 mg/L measured 7 days post compound treatment by DNS method (reference value: 0.03 +/- 0.1 umol/min/ml). It is filed as functional.
For assay [7] the test system is unchanged. The assay is described as follows: Stimulation of proteinase activity in Fusarium oxysporum f. sp. niveum at 1600 mg/L measured 7 days post compound treatment (reference value: 0.42 +/- 0.2 U//min/ml). It is filed as functional.
Assay [8] shares this test system. The experiment in a line: Stimulation of pectinase activity in Fusarium oxysporum f. sp. niveum at 1600 mg/L measured 7 days post compound treatment by DNS method (reference value: 0.01 +/- 0.0 U//ml/min). It is filed as functional.
Assay [9] shares this test system. The assay is described as follows: Stimulation of mycotoxin production in Fusarium oxysporum f. sp. niveum at 1600 mg/L measured 7 days post compound treatment by spectrophotometry (reference value: 26.9 +/- 4.9 ug/mL). It counts as functional.
The test system is the same in assay [10]. The experiment in a line: Growth inhibition of Fusarium oxysporum f. sp. niveum assessed as reduction in sporulation measured 7 days post compound treatment. It counts as functional, organism-based. In short, it runs like this:
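FON was grown 7 days in modified Bilay and Joffe's medium (4.0 g sodium carboxymethyl cellulose, pH 4) with cinnamic acid at 200–1600 mg L-1 or a water control. Broth was diluted 10-5–10-7, and 0.1 mL was spread on PDA and incubated in the dark at 28 °C for 4 days. Colonies were counted and converted to conidia per culture. Three replicates, mean ± SE.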

Assay [11] has the same test system. The experiment in a line: Growth inhibition of Fusarium oxysporum f. sp. niveum assessed as reduction in conidial germination measured […]. It is filed as functional, organism-based. In short, it runs like this: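 Conidia came from a 7-day liquid culture (28 °C), collected by filtration and diluted in sterile water. 0.1 mL was spread on 2% water agar plates containing cinnamic acid (200–1600 mg L-1; water control) and incubated at 28 °C for 3 days. Colonies were counted daily. Three replicate plates per treatment.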

Assay [12] shares this test system. The experiment in a line: Growth inhibition of Fusarium oxysporum f. sp. niveum assessed as colony diameter at 1600 mg/L measured 7 days post compound treatment (reference value: 7.0 +/- 0.63 cm). It counts as functional.
Assay [13] has the same test system. The experiment in a line: Growth inhibition of Fusarium oxysporum f. sp. niveum assessed as reduction in hyphal growth measured 7 days post compound treatment. It is filed as functional, organism-based.
The test system is the same in assay [14]. The assay is described as follows: Growth inhibition of Fusarium oxysporum f. sp. niveum assessed as mycelium dry weight at 1600 mg/L measured 7 days post compound treatment (reference value: 0.22 +/- 0.01 g). It is filed as functional. In short, it runs like this: as §1
For assay [15] the test system is unchanged. The experiment in a line: Stimulation of proteinase activity in Fusarium oxysporum f. sp. niveum at 1600 mg/L measured 7 days post compound treatment by Tseng and Mount method.

By inhibition is commonly meant the change of the read-out against control, counted positive when it falls.

As to `O=C(O)/C=C/c1ccccc1` [CINNAMIC ACID], the Activity was found to be 2006% in [1]; 760% in assay [2]; 4.6 µmol/min/mL in assay [4]; 5.2 µmol/min/mL in assay [5]; 0.33 µmol/min/mL in [6]; 3.21 U/min/ml in [7]. For the same compound, the Activity turned out to be 0.052 U/ml/min in assay [8]; 13.25 µg/mL in [9]; 0 cm in assay [12]; 0.08 g in assay [14]; 760% in [15]. The inhibition of growth at 200 µg/mL in the assay with Neurospora crassa was determined as 94%. The inhibition at 1600 µg/mL in assay [3] turned out to be 63.3%. Besides, the “growth inhibition (GI)” value in assay [10], in [11] and in assay [13] was “Dose-dependent effect” in each case.
